The record followed here is paper PMC10373466 (ACS Omega, 2023).

SMILES strings stand for the structures. “And” between values parts separate entries of the source, which are not always exact repeats. Identical values can stand only once.

Data set [1] is described as follows: In vitro hepatotoxicity MTT assay. Particulars: human.
Another data set deals with HepG2 cell line. Briefly: In vitro hepatotoxicity MTT assay. The conditions noted are these: ratio of hepatotoxicity IC50 to AChE IC50.
Data set [2] can be described thus: Metal chelation assay, UV–vis spectroscopy. It counts as physicochemical. The conditions noted are these: compound 30 μM, ZnSO4 30 μM, ethanol. In outline: (§1)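 Test compound and metal salt (CuSO4, ZnSO4 or FeSO4) mixed in ethanol, both at 30 μM final, and incubated 30 min at room temperature. UV-vis spectra were recorded from 200 to 600 nm for the compound alone, the metal alone and the mixture. Spectra of metal alone and compound alone were subtracted from the mixture spectrum to give the difference spectrum attributed to complex formation.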

A further data set deals with T1, hMAO-B (Homo sapiens, UniProt P27338).
T1 sequence (P27338 1-520): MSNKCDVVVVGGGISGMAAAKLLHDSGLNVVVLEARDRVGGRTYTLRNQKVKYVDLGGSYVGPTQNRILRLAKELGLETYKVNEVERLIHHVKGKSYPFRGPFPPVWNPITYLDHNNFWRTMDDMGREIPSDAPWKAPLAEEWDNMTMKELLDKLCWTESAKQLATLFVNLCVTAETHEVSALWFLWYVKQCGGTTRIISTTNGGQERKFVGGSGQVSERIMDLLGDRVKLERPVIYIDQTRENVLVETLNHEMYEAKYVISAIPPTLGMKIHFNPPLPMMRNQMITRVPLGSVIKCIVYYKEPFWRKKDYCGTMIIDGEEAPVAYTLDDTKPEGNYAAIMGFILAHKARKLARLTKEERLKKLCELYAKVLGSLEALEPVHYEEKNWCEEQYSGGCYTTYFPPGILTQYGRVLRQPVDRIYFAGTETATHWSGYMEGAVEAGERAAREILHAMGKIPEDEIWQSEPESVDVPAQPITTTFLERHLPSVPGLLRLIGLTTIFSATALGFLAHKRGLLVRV
In words: biochemical. It is filed as biochemical.

A short description of data set [3]: Metal chelation assay, UV–vis spectroscopy. It is filed as physicochemical. Particulars: compound 30 μM, FeSO4 30 μM, ethanol. In outline: as §1
The target in another data set is Aβ1–42 (Homo sapiens, UniProt P05067). Briefly: Self-induced Aβ1–42 aggregation inhibition. It is filed as biochemical. The conditions noted are these: for IC50: Aβ1–42 aggregation inhibition IC50, self-induced aggregation; for inhibition at 10 µM: read-out: Aβ1–42 (% inhibition at 10 μM).
Aβ1–42, sequence (P05067 672-713): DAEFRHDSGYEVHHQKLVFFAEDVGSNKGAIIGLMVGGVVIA
The nature of data set [4]: Metal chelation assay, UV–vis spectroscopy. It counts as physicochemical. Particulars: compound 30 μM, CuSO4 30 μM, ethanol. In outline: as §1
The nature of data set [5]: Total antioxidant capacity. Particulars: Trolox TAC value = 1.00.
A further data set addresses hAChE (Homo sapiens, UniProt P22303). In words: In vitro AChE inhibition assay. It is filed as biochemical. The conditions noted are these: for IC50: in vitro AChE inhibition IC50 ± SD, Ellman method, n = 3.
Data set [6] in a line: In vitro neurotoxicity MTT assay. Particulars: human, SH-SY5Y neuroblastoma cells. It counts as cell-based.
The next data set concerns the target hBuChE (Homo sapiens, UniProt P06276). In words: In vitro BuChE inhibition assay. It is filed as biochemical. Particulars: for IC50: BuChE IC50 ± SD, modified Ellman method.
Another data set addresses BACE-1 (Homo sapiens, UniProt P56817). Briefly: β-Secretase inhibition assay. It counts as biochemical. The conditions noted are these: BACE-1 IC50 ± SD.

hBuChE, sequence (P06276 29-602): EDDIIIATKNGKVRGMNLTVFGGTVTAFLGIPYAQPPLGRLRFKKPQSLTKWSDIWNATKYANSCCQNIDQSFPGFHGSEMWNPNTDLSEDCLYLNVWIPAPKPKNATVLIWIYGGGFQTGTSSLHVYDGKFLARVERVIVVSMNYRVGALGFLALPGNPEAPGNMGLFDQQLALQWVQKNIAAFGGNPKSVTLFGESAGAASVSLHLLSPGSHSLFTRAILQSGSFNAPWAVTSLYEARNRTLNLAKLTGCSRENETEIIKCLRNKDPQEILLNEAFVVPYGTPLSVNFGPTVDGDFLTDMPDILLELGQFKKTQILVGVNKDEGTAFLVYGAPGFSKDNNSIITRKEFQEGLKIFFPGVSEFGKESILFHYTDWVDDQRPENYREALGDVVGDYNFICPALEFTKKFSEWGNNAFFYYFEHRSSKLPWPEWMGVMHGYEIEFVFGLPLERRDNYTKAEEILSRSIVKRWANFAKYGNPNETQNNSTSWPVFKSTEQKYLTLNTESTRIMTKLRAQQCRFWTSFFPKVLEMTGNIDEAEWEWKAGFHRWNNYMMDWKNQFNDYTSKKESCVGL
BACE-1, sequence (P56817 46-501): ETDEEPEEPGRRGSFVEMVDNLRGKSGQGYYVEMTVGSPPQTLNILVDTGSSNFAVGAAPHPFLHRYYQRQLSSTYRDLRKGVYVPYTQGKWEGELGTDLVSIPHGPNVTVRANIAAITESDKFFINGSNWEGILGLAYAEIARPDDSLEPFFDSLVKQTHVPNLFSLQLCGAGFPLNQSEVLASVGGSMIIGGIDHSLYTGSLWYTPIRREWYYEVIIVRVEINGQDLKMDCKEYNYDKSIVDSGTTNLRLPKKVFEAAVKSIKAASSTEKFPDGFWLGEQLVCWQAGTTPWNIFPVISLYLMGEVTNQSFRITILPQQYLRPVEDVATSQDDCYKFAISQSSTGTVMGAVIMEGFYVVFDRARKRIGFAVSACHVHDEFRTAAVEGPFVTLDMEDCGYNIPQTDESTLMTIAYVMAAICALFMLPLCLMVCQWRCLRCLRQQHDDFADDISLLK
hAChE, sequence (P22303 32-614): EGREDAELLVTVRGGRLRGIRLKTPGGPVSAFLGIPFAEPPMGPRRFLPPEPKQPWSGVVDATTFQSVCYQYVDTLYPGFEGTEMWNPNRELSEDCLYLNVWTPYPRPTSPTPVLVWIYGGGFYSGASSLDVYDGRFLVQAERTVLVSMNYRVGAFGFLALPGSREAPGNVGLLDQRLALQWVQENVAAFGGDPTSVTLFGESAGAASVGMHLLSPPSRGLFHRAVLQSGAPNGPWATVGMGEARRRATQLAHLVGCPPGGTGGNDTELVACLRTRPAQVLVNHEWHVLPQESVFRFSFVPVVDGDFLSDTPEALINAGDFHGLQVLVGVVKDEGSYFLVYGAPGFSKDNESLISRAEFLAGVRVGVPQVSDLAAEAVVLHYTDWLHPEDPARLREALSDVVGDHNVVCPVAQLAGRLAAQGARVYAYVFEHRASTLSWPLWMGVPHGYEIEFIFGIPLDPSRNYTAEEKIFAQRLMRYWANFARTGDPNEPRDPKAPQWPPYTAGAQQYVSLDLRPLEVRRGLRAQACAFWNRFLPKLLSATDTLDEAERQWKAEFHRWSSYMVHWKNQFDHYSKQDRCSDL

With `Nc1c2c(nc3c1C(c1cccc([N+](=O)[O-])c1)c1ccc(OS(=O)(=O)c4ccc(F)cc4)cc1O3)CCCC2` (centres unmarked) [4c, 11-Amino-12-(3-nitrophenyl)-7,9,10,12-tetrahydro-8H-chromeno[2,3-b]quinolin-3-yl-4-fluorobenzenesulfonate], in data set [1], it took 78300 ± 3600 nM to reach half-maximal inhibition (IC50 at 24 h). For the same molecule, the “safety index ratio (SI)” value with HepG2 cell line turned out to be 125.26. Further, in data set [2], the “UV–vis spectral change on addition of ZnSO4 (metal chelation)” value is “extraordinary hyperchromic shifts”. Also, the IC50 at hMAO-B turned out to be 8040 ± 270 nM; at Aβ1–42, 4280 ± 170 nM; against hAChE, 620 ± 30 nM; in [6], 27900 ± 1240 nM; on hBuChE, 690 ± 41 nM; at BACE-1 it was 2680 ± 123 nM. The “UV–vis spectral change on addition of FeSO4 (metal chelation)” value in data set [3] is “extraordinary hyperchromic shifts”. At Aβ1–42, the inhibition at 10 µM was found to be 47%. Also, the “UV–vis spectral change on addition of CuSO4 (metal chelation)” value in [4] is “extraordinary hyperchromic shifts”. For the same molecule, in data set [5], the “total antioxidant capacity (Trolox equivalent)” value (“total antioxidant capacity” for short) was 0.80 ± 0.032 μmol of Trolox equivalent/μmol tested compound. Also, the “AChE SI (selectivity index) = IC50 of BuChE/IC50 of AChE” value (shortened to “AChE SI (selectivity index) = IC50”) on hAChE came to 1.11. For the same molecule, the “BuChE SI (selectivity index) = IC50 of AChE/IC50 of BuChE” value (shortened to “BuChE SI (selectivity index) = IC50”) at hBuChE came to 0.90.

For the molecule `COc1ccc(S(=O)(=O)Oc2ccc3c(c2)Oc2nc4c(c(N)c2C3c2cccc(OC)c2)CCCC4)cc1` (centres unmarked) [4g, 11-Amino-12-(3-methoxyphenyl)-7,9,10,12-tetrahydro-8H-chromeno[2,3-b]quinolin-3-yl-4-methoxybenzenesulfonate], half-maximal inhibition in [1] (IC50 at 24 h) required 126000 ± 5300 nM. Also, the “safety index ratio (SI)” value in the data set on HepG2 cell line stood at 417.88. Moreover, in data set [2], the “UV–vis spectral change on addition of ZnSO4 (metal chelation)” value is given as “slight hypochromic shift”. The IC50 stood at 12700 ± 430 nM at hMAO-B; 11700 ± 450 nM against Aβ1–42; 300 ± 10 nM on hAChE; 86000 ± 3810 nM in data set [6]; 350 ± 21 nM against hBuChE; 1460 ± 68 nM at BACE-1. Besides, the “UV–vis spectral change on addition of FeSO4 (metal chelation)” value in data set [3] was “hyperchromic shifts”. The inhibition at 10 µM at Aβ1–42 is 43%. The “UV–vis spectral change on addition of CuSO4 (metal chelation)” value in [4] was “hyperchromic shifts”. The “AChE SI (selectivity index) = IC50” value on hAChE was 1.18. The “BuChE SI (selectivity index) = IC50” value on hBuChE is on record as 0.85.

Regarding `Cc1ccc(S(=O)(=O)Oc2ccc3c(c2)Oc2nc4c(c(N)c2C3c2ccc(Cl)c(Cl)c2)CCCC4)cc1` (centres unmarked) [4n, 11-Amino-12-(3,4-dichlorophenyl)-7,9,10,12-tetrahydro-8H-chromeno[2,3-b]quinolin-3-yl-4-methylbenzenesulfonate], in data set [1], the IC50 at 24 h amounted to 67400 ± 3300 nM. Also, in the data set on HepG2 cell line, the “safety index ratio (SI)” value is given as 141.53. Also, in [2], the “UV–vis spectral change on addition of ZnSO4 (metal chelation)” value is on record as “remarkable hyperchromic effect”. Further, at hMAO-B, the IC50 came out at 3730 ± 130 nM and the “times better than iproniazid (MAO-B inhibition)” value is ~2 times. Besides, in data set [3], the “UV–vis spectral change on addition of FeSO4 (metal chelation)” value is “remarkable hyperchromic effect”. Besides, on Aβ1–42, the IC50 turned out to be 17400 ± 680 nM and the inhibition at 10 µM was determined as 40%. Also, in data set [4], the “UV–vis spectral change on addition of CuSO4 (metal chelation)” value is reported as “remarkable hyperchromic effect”. The “total antioxidant capacity” value in [5] is 0.66 ± 0.026 μmol of Trolox equivalent/μmol tested compound. Also, at hAChE, the “AChE SI (selectivity index) = IC50” value is 0.38 and the IC50 came to 470 ± 20 nM. This molecule also came in with an IC50 in data set [6] of 91700 ± 4060 nM. In addition, on hBuChE, the “BuChE SI (selectivity index) = IC50” value is recorded as 2.59, the “fold more active than rivastigmine (BuChE inhibition)” value is ~4 fold and the IC50 was found to be 180 ± 11 nM. Besides, inhibition against BACE-1 was half-maximal at 250 ± 11 nM (IC50).

As to `Nc1c2c(nc3c1C(c1cccc([N+](=O)[O-])c1)c1ccc(OCC(=O)c4ccc(Cl)cc4)cc1O3)CCCC2` (centres unmarked) [5c, 2-[11-Amino-12-(3-nitrophenyl)-7,9,10,12-tetrahydro-8H-chromeno[2,3-b]quinolin-3-yl]oxy-1-(4-chlorophenyl)ethan-1-one], the IC50 at 24 h in data set [1] turned out to be 188000 ± 6900 nM. Besides, the “safety index ratio (SI)” value with HepG2 cell line is on record as 427.73. Moreover, the “UV–vis spectral change on addition of ZnSO4 (metal chelation)” value in [2] was “slight hyperchromic effect”. Moreover, the IC50 is 5150 ± 170 nM against hMAO-B; 2850 ± 110 nM against Aβ1–42; 440 ± 20 nM against hAChE; 36300 ± 1430 nM in [6]; 82 nM and 80 nM on hBuChE; 380 ± 17 nM on BACE-1. Besides, the “UV–vis spectral change on addition of FeSO4 (metal chelation)” value in data set [3] is “noteworthy hyperchromic effect”. For the same molecule, the inhibition at 10 µM at Aβ1–42 turned out to be 59%. Besides, the “UV–vis spectral change on addition of CuSO4 (metal chelation)” value in data set [4] is “noteworthy hyperchromic effect”. Moreover, the “total antioxidant capacity” value in data set [5] is reported as 0.88 ± 0.034 μmol of Trolox equivalent/μmol tested compound. Moreover, the “AChE SI (selectivity index) = IC50” value on hAChE is 0.19. For the same molecule, the “BuChE SI (selectivity index) = IC50” value at hBuChE is reported as 5.37. Also, the “fold more active than rivastigmine (BuChE inhibition)” value on hBuChE is given as 10 fold.

On to `Nc1c2c(nc3c1C(c1ccc(Cl)c(Cl)c1)c1ccc(OCC(=O)c4ccc(Cl)cc4)cc1O3)CCCC2` (centres unmarked) [5d, 2-[11-Amino-12-(3,4-dichlorophenyl)-7,9,10,12-tetrahydro-8H-chromeno[2,3-b]quinolin-3-yl]oxy-1-(4-chlorophenyl)ethan-1-one], for which the 50% inhibitory concentration (IC50) at 24 h in data set [1] was determined as 154000 ± 6200 nM. The “safety index ratio (SI)” value in the data set on HepG2 cell line turned out to be 611.51. Further, the “UV–vis spectral change on addition of ZnSO4 (metal chelation)” value in data set [2] was “slight hyperchromic shift”. On hMAO-B, the IC50 was found to be 2420 ± 80 nM and the “times better than iproniazid (MAO-B inhibition)” value is given as ~3 times. The “UV–vis spectral change on addition of FeSO4 (metal chelation)” value in [3] was “noticeable optical shift”. Moreover, on Aβ1–42, the “times more active than curcumin (Aβ aggregation inhibition)” value came to 8 fold, the IC50 was determined as 740 ± 30 nM and the inhibition at 10 µM stood at 76%. For the same molecule, the “UV–vis spectral change on addition of CuSO4 (metal chelation)” value in [4] is given as “slight hyperchromic shift”. At hAChE, the “AChE SI (selectivity index) = IC50” value turned out to be 0.59 and the IC50 stood at 250 ± 10 nM. In data set [6], the IC50 came to 71100 ± 2800 nM. Moreover, on hBuChE, the “BuChE SI (selectivity index) = IC50” value was 1.69, the “fold more active than rivastigmine (BuChE inhibition)” value came out at 5 fold and the IC50 came to 140 ± 9 nM. Further, the IC50 against BACE-1 is 440 ± 21 nM.

As to `Nc1c2c(nc3c1C(c1ccc(Cl)c(Cl)c1)c1ccc(OCC(=O)c4ccccc4)cc1O3)CCCC2` (centres unmarked) [5i, 2-[11-Amino-12-(3,4-dichlorophenyl)-7,9,10,12-tetrahydro-8H-chromeno[2,3-b]quinolin-3-yl]oxy-1-phenylethan-1-one], it took 113000 ± 5100 nM to reach half-maximal inhibition in data set [1] (IC50 at 24 h). For the same molecule, in the data set on HepG2 cell line, the “safety index ratio (SI)” value is on record as 200.53. For the same molecule, in data set [2], the “UV–vis spectral change on addition of ZnSO4 (metal chelation)” value is given as “without remarkable shifts”. At hMAO-B, the IC50 stood at 1620 ± 50 nM and the “times better than iproniazid (MAO-B inhibition)” value is on record as ~4 times. Moreover, the “UV–vis spectral change on addition of FeSO4 (metal chelation)” value in [3] is “hyperchromic effect”. Also, on Aβ1–42, the IC50 amounted to 1410 ± 50 nM and the inhibition at 10 µM stood at 68%. Further, the “UV–vis spectral change on addition of CuSO4 (metal chelation)” value in [4] was “without remarkable shifts”. At hAChE, the “AChE SI (selectivity index) = IC50” value turned out to be 0.47 and the IC50 stood at 560 ± 30 nM. This molecule also displayed an IC50 in data set [6] of 17200 ± 760 nM. In addition, on hBuChE, the “BuChE SI (selectivity index) = IC50” value is listed as 2.12, the “fold more active than rivastigmine (BuChE inhibition)” value is reported as ~4 fold and the IC50 was determined as 260 ± 16 nM. This molecule gave an IC50 against BACE-1 of 2120 ± 98 nM.
